Assay results taken from ChEMBL document CHEMBL1136508, “[3H]-methoxymethyl-MTEP and [3H]-methoxy-PEPy: potent and selective radioligands for the metabotropic glutamate subtype 5 (mGlu5) receptor” (Bioorg Med Chem Lett, 2003).

Columns and labels:
[1] = molecular target: T1, Metabotropic glutamate receptor 5 (Homo sapiens, UniProt P41594); assay: In vitro functional potency using an automated assay employing LtK-cells stably expressing human recombinant mGlu5 receptor by measuring changes in cytosolic [Ca2+] concentration
Procedure, shortened: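 Ltk- cells stably expressing recombinant human mGlu5 were loaded with fura-2. Glutamate-evoked rises in cytosolic Ca2+ were read by fluorescence. Concentration–response curves used 12 concentrations in duplicate wells, from two or more separate experiments.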

[2] = molecular target: Metabotropic glutamate receptor 5 (Rattus norvegicus, UniProt P31424); assay: Binding affinity towards mGlu5 receptors in rat brain membranes was evaluated; format: cell membranes
Procedure, shortened: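 Displacement of [3H]-methoxy-PEPy (specific activity 67.6 Ci/mmol) binding to rat brain membranes, incubated at room temperature (equilibrium within 60 min). Nonspecific binding was defined with an unlabelled mGlu5 antagonist as cold displacer. Concentration–response curves gave IC50 values.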

[3] = Lipophilicity (Log D) was determined; format: physicochemical; settings: octanol/water
Procedure, shortened: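 LogD was determined by an HPLC method.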

[4] = molecular target: T1, Metabotropic glutamate receptor 5; assay: Binding affinity towards human mGlu5 receptors expressed in LtK-cells; format: cell-based

T1 sequence (P41594 whole entry): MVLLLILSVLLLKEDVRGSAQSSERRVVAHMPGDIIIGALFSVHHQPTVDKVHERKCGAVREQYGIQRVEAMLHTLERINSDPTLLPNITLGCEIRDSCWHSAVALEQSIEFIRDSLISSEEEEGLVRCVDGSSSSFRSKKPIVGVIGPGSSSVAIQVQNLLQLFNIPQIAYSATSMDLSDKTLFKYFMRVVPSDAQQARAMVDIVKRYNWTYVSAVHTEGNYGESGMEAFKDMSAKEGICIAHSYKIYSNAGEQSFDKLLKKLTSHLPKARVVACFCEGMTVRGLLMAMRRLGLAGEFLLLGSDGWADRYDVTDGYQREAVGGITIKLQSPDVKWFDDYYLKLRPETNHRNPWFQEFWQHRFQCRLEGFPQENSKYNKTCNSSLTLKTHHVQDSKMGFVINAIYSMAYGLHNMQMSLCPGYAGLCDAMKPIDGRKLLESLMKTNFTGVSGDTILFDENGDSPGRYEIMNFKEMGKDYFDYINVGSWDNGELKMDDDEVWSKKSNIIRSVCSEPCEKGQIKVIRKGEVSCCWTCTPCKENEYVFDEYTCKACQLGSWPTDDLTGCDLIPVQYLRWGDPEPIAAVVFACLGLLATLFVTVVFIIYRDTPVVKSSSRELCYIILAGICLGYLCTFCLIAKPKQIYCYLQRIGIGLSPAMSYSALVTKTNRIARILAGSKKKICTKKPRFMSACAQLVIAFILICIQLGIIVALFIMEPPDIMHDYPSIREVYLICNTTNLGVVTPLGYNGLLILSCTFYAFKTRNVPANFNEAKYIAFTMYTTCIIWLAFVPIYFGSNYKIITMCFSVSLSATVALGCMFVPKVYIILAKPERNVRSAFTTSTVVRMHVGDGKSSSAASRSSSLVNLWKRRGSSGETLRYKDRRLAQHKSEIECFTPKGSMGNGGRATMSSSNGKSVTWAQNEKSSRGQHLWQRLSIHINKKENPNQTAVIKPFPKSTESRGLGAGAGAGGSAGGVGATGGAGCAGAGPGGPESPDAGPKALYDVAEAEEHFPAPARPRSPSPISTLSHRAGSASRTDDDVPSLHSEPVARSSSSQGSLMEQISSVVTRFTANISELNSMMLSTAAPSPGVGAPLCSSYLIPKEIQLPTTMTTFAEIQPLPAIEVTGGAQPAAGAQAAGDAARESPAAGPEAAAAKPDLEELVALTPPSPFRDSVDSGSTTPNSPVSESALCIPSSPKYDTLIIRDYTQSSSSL
Sequence of Metabotropic glutamate receptor 5 (Rattus norvegicus, UniProt P31424) (P31424 whole entry): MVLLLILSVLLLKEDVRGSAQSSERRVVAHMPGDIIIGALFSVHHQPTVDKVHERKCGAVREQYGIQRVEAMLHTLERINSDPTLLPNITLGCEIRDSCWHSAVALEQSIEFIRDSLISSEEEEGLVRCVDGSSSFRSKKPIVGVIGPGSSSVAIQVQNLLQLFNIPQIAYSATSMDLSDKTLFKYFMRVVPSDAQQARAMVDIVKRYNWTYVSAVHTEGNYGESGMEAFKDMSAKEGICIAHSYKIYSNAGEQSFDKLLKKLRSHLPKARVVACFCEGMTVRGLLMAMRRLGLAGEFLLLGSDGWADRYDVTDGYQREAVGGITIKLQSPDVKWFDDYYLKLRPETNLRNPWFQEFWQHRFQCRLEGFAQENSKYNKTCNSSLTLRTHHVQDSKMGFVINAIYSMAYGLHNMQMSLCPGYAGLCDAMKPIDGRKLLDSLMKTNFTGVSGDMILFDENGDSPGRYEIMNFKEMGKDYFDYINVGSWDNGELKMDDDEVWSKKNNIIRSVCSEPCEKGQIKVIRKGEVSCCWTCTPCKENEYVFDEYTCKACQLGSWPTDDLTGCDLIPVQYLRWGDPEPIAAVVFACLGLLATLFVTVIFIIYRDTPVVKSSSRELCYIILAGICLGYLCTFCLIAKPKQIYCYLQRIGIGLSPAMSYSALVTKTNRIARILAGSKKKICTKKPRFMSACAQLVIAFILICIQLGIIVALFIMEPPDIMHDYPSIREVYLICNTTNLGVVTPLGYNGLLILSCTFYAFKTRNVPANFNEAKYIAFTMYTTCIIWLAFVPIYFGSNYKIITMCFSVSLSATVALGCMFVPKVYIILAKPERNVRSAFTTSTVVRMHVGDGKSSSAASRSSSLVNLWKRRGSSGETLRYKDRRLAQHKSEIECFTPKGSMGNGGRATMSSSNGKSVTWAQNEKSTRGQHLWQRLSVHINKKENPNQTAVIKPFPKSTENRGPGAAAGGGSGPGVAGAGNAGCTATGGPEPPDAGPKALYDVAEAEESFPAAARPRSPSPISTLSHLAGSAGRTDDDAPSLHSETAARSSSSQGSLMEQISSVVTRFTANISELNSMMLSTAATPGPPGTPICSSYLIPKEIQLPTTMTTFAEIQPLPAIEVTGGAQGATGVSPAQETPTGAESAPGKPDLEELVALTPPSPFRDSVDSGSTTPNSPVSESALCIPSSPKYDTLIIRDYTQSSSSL

| IC50 [1] [nM] | IC50 [2] [nM] | logD [3] | IC50 [4] [nM] | SMILES |
| --- | --- | --- | --- | --- |
| 1 | 12 | 2.25 |  | [3H]C([3H])([3H])Oc1cncc(C#Cc2ccccn2)c1 |
| 7 |  | 2.4 | 47 | [3H]C([3H])([3H])OCc1cncc(C#Cc2csc(C)n2)c1 |
|  |  | 2.5 |  | Cc1cncc(C#Cc2csc(C)n2)c1 |
| 19 |  | 2 |  | COCc1cncc(C#Cc2ccccn2)c1 |
